Source: the EternaBench riboswitch data

Tests used:
MS2 coat protein [1] = assay: apparent Kd, MS2 coat protein; higher = weaker binding; RNA-MaP array; tryptophan 2.4 mM where present
Method in brief: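 Two titrations, one without ligand and one with constant ligand, were run with SNAP-549-labelled MS2 coat protein from 0.7 or 1.5 nM, doubling to 3 µM. The targets were designs transcribed by stalled E. coli RNA polymerase on Illumina sequencing-chip clusters, in 100 mM Tris-HCl pH 7.5, 80 mM KCl, 4 mM MgCl2, BSA, DTT, yeast tRNA and Tween-20. The apparent Kd is the median of filtered per-cluster binding-curve fits, with green signal normalised to red-channel RNA signal and control-cluster median Fmax.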

MS2 coat protein [2] = assay: apparent Kd, MS2 coat protein; higher = weaker binding; RNA-MaP array
Method in brief: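 With or without input ligand, designed RNAs transcribed on an Illumina sequencing chip from sequenced DNA templates were incubated at room temperature with fluorescently labeled MS2 coat protein at 1.5 nM to 3 μM. The buffer was Tris-HCl pH 7.5 with KCl, MgCl2, BSA, DTT, tRNA and Tween20, and incubation ran 0.8–1.5 h at the lowest and 10–20 min at the highest concentrations. Apparent Kd is reported as the median of fits to binding curves from individual clusters. Designs measured on fewer than 10 clusters are not included.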

[3] = designed as: OFF switch for tryptophan, no ligand
[4] = ligand present: tryptophan, designed as: OFF switch for tryptophan
[5] = designed as: ON switch for tryptophan, no ligand
[6] = ligand present: tryptophan, designed as: ON switch for tryptophan
[7] = designed as: ON switch for flavin mononucleotide, no ligand
[8] = ligand present: flavin mononucleotide, designed as: ON switch for flavin mononucleotide

Sequence | apparent Kd (MS2 coat protein [1]; [3]) [nM] | apparent Kd (MS2 coat protein [1]; [4]) [nM] | also measured
CUCAUCCACGCGGCCGCCACUAUAUUGUGGUGUGAAUGUGACGUAUUACAUGAGGAUCACCCAUGUAGGACCGGGCGUGGAUGAG | 75.4 | 168 | 
ACUUCGCAUAGGAAAACUAUGUGAAGAAAUCGAGGACCGGUACGGCCGCCACUCGUCCUCAACAUGAGGAUCACCCAUGUAAUAA | 20.1 | 37.8 | 
GGAGUAGGAAACUAUUCCAAUCCUCGUGAACGAGGACCGGUACGGCCGCCACUCGAUAAAUAAAUACAUGAGGAUCACCCAUGUA | 24.4 | 50.2 | 
UGUGUAAUUGUCUGGUAGAUUUAUUUUUUUCGAGGACCGGUACGGCCGCCACUCGUUAUUUACAUGAGGAUCACCCAUGUUAGCU | 12.9 | 12.9 | 
CACAUUUUUAGAAGGGCGGUUUCACUCCUGCGAGGACCGGUACGGCCGCCACUCGACAUGAGGAUCACCCAUGUGGAGAAGUUAG | 20.5 | 110 | 
AACAUGAGGAUCACCCAUGUACCUUUCGAUCGAGGACCGGUACGGCCGCCACUCGAAAACAUGAGGAUCACCCAUGUUCAACAGG |  |  | apparent Kd (MS2 coat protein [1]; [5]): 145 nM; apparent Kd (MS2 coat protein [1]; [6]): 87.4 nM
ACAUGAGGAUCACCCAUGUGUGUAAAUCCUCGAGGACCGGUACGGCCGCCACUCGAUUGAGUGUAAGUUGAAUGUAACAUUCAAC |  |  | apparent Kd (MS2 coat protein [1]; [5]): 96.2 nM; apparent Kd (MS2 coat protein [1]; [6]): 30.1 nM
AACGAGUGGCGGCCAUUGGGUGAUCCUCUACGAGGACCGGUACGGCCGCCACUCGAUAACAUGAGGAUCACCCAUGUGCCGAUAA | 124 | 133 | 
AGUUCCAGGUCGGCCGCCACUGGCGUGGCCGGUCCUCGGACUUACAUGAGGAUCACCCAUGUGAACAGGACCGGGACCGCAUGGG | 36.9 | 28.7 | 
ACGGAUCGGAAACGAUCCGCGGCGCGGGUGCGAGGACCGGUACGGCCGCCACUCGGGUAACAUGAGGAUCACCCAUGUCCGAUUU | 101 | 304 | 
AGAUUCGACACGGCCGCCACUUGUGGUGGAUUAUCCUGUGUCGAACAUGAGGAUCACCCAUGUACAAGGACCGGGUGUUGAGUCU | 136 | 73.9 | 
GGUAUGUAUUCGGAAACGAAUGCAUACCAACGAGGACCGGUACGGCCGCCACUCGGGCCGUGAUCACAUGAGGAUCACCCAUGUA | 40.2 | 92.7 | 
UUACACAUCUCGGCCGCCACUGGCUUCAAAAUAAUGUGUACAUGAGGAUCACCCAUGUCCGAGCUCAGGACCGGGAGCAAAGAAG |  |  | apparent Kd (MS2 coat protein [1]; [5]): 26.7 nM; apparent Kd (MS2 coat protein [1]; [6]): 27.1 nM
AACAUGAGGAUCACCCAUGUCCCAUGUGAACGAGGACCGGUACGGCCGCCACUCGACCGAGGCGGCACAUGAGGAUCACCCACAU |  |  | apparent Kd (MS2 coat protein [1]; [5]): 234 nM; apparent Kd (MS2 coat protein [1]; [6]): 608 nM
GUGUACAUGAGGAUCACCCAUGUCGAGUUACGAGGACCGGUACGGCCGCCACUCGGCGGCUCGACACGGAUAGCGAUGCGUUGCU | 43.6 | 110 | 
CAUGGCUGUGCGGCCGCCACUGGCUCAUCCUGCAUUACAUGAGGAUCACCCAUGUUGCGGCCUCCCAGGACCGGGCAUAGCCUGA |  |  | apparent Kd (MS2 coat protein [1]; [5]): 300 nM; apparent Kd (MS2 coat protein [1]; [6]): 139 nM
UUAUAAGUACCGGUCCUCAGAUCCUCAUGACGAGGACCGGUACGGCCGCCACUCGAAACAUGAGGAUCACCCAUGUAAUAAUAAC | 37.2 | 18.2 | 
ACAUGAGGAUCACCCAUGUCAUGAGGUUCACGAGGACCGGUACGGCCGCCACUCGACAUGAGGGUCACCCAUGUGAGGAACACCC |  |  | apparent Kd (MS2 coat protein [1]; [5]): 305 nM; apparent Kd (MS2 coat protein [1]; [6]): 97 nM
GGCUAACAUGAGGAUCACCCAUGUAUUGAUACCAGUAUUUGAAAAUACCCUUGGCAGCAAAUGAAGAGCGUAGCAGGGUCGAUUA |  |  | apparent Kd (MS2 coat protein [2]; designed as: ON switch for theophylline, no ligand): 11.3 nM; apparent Kd (MS2 coat protein [2]; ligand present: theophylline, designed as: ON switch for theophylline): 16.8 nM
CCGCAUAUGUGCCCAAUAUAACAUGAGGAUCACCCAUGUGGUAGAAGGAAUGCUCACGGCUCUCAUUAGGAUAUACCAGACUAU |  |  | apparent Kd (MS2 coat protein [2]; [7]): 18.2 nM; apparent Kd (MS2 coat protein [2]; [8]): 17.5 nM
UCAAUUGAGGUCAAGGAUAUCUAGAAACAGACAUGAGGAUCACCCAUGUGCACAGCAUAAACGAGAGAGAAGGUGAGGCAUAUUGA |  |  | apparent Kd (MS2 coat protein [2]; [7]): 42.7 nM; apparent Kd (MS2 coat protein [2]; [8]): 26.5 nM
CCGUAUCCGUAGGAUAUCGACACGAGUCACGUGCGAGAAGGACGGACAUGAGGAUCACCCAUGUAUGCUUCGUG |  |  | apparent Kd (MS2 coat protein [2]; designed as: OFF switch for flavin mononucleotide, no ligand): 22.6 nM; apparent Kd (MS2 coat protein [2]; ligand present: flavin mononucleotide, designed as: OFF switch for flavin mononucleotide): 48.4 nM
